Laboratory results as given in PMC3909687 (Biochimica et biophysica acta, 2012).

Biological target: T1, CC1736 (Caulobacter vibrioides, UniProt Q9A7I7)
T1 sequence (Q9A7I7 1-148): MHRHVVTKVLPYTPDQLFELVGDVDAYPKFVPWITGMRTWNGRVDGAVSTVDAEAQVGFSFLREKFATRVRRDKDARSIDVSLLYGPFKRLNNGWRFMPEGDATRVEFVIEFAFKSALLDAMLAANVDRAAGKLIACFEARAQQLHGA
Assay: spin-column desalting separation, lipid extraction, HPLC-UV
Format: binding
Summary of the method: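 Protein (2-3 nmol; cytochrome c 8-10 nmol as control) incubated with ligand (0.005–0.27 mM) in 20 mM MES pH 6.4, 100 mM NaCl, 5.0 mM CaCl2, 0.1 mM dodecyl maltoside, 1.0 mM TCEP, 2% ethanol, 45 min, 30 °C. Desalting spin column; protein by Lowry; eluate lipids by reversed-phase HPLC-UV.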

First: COC1=CC(=O)C(C)=C(C/C=C(\C)CC/C=C(\C)CCC=C(C)C)C1=O [DMQ3]
Second: COC1=C(OC)C(=O)C(C/C=C(\C)CC/C=C(\C)CCC=C(C)C)=C(C)C1=O [Q3]
The Kd of the first is 4-fold higher: 140 ± 77 µM for the first, 35 ± 16 µM for the second. The second binds more tightly here.

Molecule `COC1=C(OC)C(=O)C(C/C=C(\C)CCC=C(C)C)=C(C)C1=O` [Q2] has a Kd of 18 ± 2 µM.
